Source: PubChem BioAssay
In the library only some 4.7% were active in any assay of this set; here they are far more common.
MrgX1 antagonist: antagonists of human MrgX1 receptor, primary screen, HEK293 cells, Fluo-4 calcium flux | Mas-related G-protein coupled receptor member X1 (Homo sapiens), Q96LB2 | BAM8-22 antagonism; active compounds read low | B-score at 10 µM | 1.3% of 310,000 active;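 active = calcium-response B-score plate-corrected more than 3 library SD below zero, starting fluorescence within 5 deviations, no agonist response on first addition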;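 note: peak minus trough fluorescence over baseline after final BAM8-22 challenge near maximal dose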
MrgX1 ag: agonists of human MrgX1 receptor, primary screen, HEK293 cells, Fluo-4 calcium flux; Mas-related G-protein coupled receptor member X1 (Homo sapiens), Q96LB2; Fluo-4 calcium fluorescence, agonist mode; active compounds read high; B-score at 10 µM; 0.44% of 310,000 active; AID 588627, 2011;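 active = calcium response B-score plate-corrected fluorescence ratio at least 3 library SD, with starting fluorescence B-score inside 5 SD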
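Test system: HEK293 cells stably expressing human MrgX1 receptor; amount: 15,000 cells per well; doses: compound delivered in addition one of three; times: overnight plating before 1 h dye loading; detection: Fluo-4 NW calcium-flux fluorescence, kinetic read; read-out basis: B-scored fluorescence response ratio; controls: positive and negative controls per plate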
KCC2 mod: KCC2 cotransporter modulators, thallium flux, primary screen, cell-based, HEK293 KCC2, FluoZin-2 fluorescence, MLSMR. Solute carrier family 12 member 5 (Homo sapiens), Q9H2X9. KCC2 cells, thallium flux FluoZin-2 fluorescence. 2.2% of 190,000 active. B-score of Tl+ flux slope (higher = more flux/activation; lower = inhibition) at 10 µM. AID 1456, 2008;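 active = thallium flux slope and its plate-corrected score both differing from the plate sample mean at a set confidence after two filtering rounds, in either direction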;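 note: slope of fluorescence scaled to starting intensity during 10 to 20 s after thallium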
RGS4 inh: RGS4 inhibitors, primary screen, cell-based, HEK293 M3R inducible RGS4, calcium flux | Regulator of G-protein signaling 4 (Homo sapiens), P49798 | Fluo-4 calcium flux; active compounds read high; triggered by carbachol at its EC20 | B-score at 10 µM | 0.45% of 310,000 active;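 active = B-score, a plate-corrected calcium signal, over three deviations above library mean, with baseline fluorescence within five deviations of library mean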;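 note: RGS4 expression induced by doxycycline in cells with stable M3 receptor; B-score is computed from the integrated fluorescence ratio over baseline after carbachol; higher B-score means a larger calcium signal and so more RGS4 inhibition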
RGS4 act: RGS4 potentiators or activators, primary screen, cell-based, HEK293 M3R inducible RGS4, calcium flux | carbachol calcium flux Fluo4; active compounds read low | B-score at 10 µM | 0.92% of 310,000 active | AID 463111, 2010;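 active = B-score of the integrated calcium signal more than 4 SD below the library mean, with starting fluorescence not abnormally high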;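 note: negative B-score means reduced calcium response which marks RGS4 activation or potentiation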
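Material: M3R-expressing HEK293 line, RGS4 induced by doxycycline | Schedule: Overnight RGS4 induction, 30 min dye load 37 °C, 20 min compound RT | Measured by: Fluo4 fluorescence kinetic imaging of calcium | Read-out: Integrated calcium ratio converted to B score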
MrgX1 PAM: positive allosteric modulators of MrgX1, primary screen, HEK293 cells, Fluo-4 calcium flux | FDSS; active compounds read high | B-score at 10 µM | 0.63% of 310,000 active | AID 588675, 2011;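 active = plate-corrected calcium response at least 3 library SD above typical, normal starting fluorescence, not activating the receptor alone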;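 note: compound read alongside a low EC10 to EC30 dose of BAM8-22 agonist; peak minus trough fluorescence over baseline measured at the second addition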
RGS4 block valid: enhanced carbachol calcium response, M3R/RGS4 cells, RGS4 inhibitor project, cell-based, validation screen, HEK293 M3R/RGS4, calcium flux; AID 492999, 2010; carbachol calcium Fluo-4 fluorescence; carbachol added at its EC20; 0 = buffer wells, 100 = carbachol control; calcium response, % at 10 µM; shares compounds with RGS4 inh; 65% of 1,700 active;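 active = duplicate-averaged calcium response above the buffer-only control mean plus 5 SD of those controls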;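 note: integrated fluorescence ratio F max minus min over baseline F0; higher response in RGS4-induced cells means RGS4 inhibition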
RGS4 uninduced: carbachol calcium response in non-induced M3R cells, confirmation, counter-screen for RGS4 inhibitor project, cell-based, HEK293 M3R. AID 493000, 2010. carbachol calcium Fluo-4; submaximal (EC20) carbachol stimulus; buffer wells 0%, carbachol control wells 100%. activity (percent), % at 10 µM. shares compounds with RGS4 inh. 20% of 1,900 active; call rule not given here;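 note: RGS4 induction absent so cells express M3R without RGS4; higher means more calcium signal and flags a non-specific hit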
M3R basal Ca ctr: signal in non-induced cells without carbachol, RGS4 inhibitor counter-screen. shares compounds with RGS4 inh. HEK293 M3R/RGS4 non-induced, Fluo-4 calcium, no carbachol; normalised: buffer wells 0%, carbachol wells 100%. calcium response (agonist-mode artifact), % at 10 µM. 22% of 1,900 active. AID 493001;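 active = duplicate-averaged calcium rise in uninduced cells above buffer wells' mean plus 5 SD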
MrgX1 ag reconf: MrgX1 receptor agonists, duplicate retest, confirmation, HEK293 cells, Fluo-4 calcium flux; shares compounds with MrgX1 ag; 78% of 600 active; activation, % at 10 µM; AID 602412, 2012; Fluo-4 calcium fluorescence, FDSS;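 active = calcium signal rise, corrected for plate position, at least 3 library SD high, with starting brightness within 5 such deviations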
HEK293 Ca flux: nonspecific calcium signal in parental HEK293, confirmation, counter-screen for MrgX1 antagonist project, parental HEK293 cells, Fluo-4 calcium flux; 2% of 4,000 active; fluorescence ratio F(max-min)/F0 at 10 µM; Fluo-4 calcium fluorescence, FDSS; AID 624111, 2012; shares compounds with MrgX1 antagonist;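 active = duplicate-averaged calcium fluorescence ratio at least three times the standard deviation of buffer wells, a nonspecific response in parental cells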
HEK293 Ca counter: calcium response in parental HEK293 cells, primary screen, counter-screen for MrgX1 allosteric activator project, cell-based, Fluo-4 calcium flux, duplicate | shares compounds with MrgX1 antagonist | Fluo-4 fluorescence ratio; active compounds read high | fluorescence ratio F(max-min)/F0 at 10 µM | 0.4% of 4,000 active | AID 624114, 2012;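 active = calcium fluorescence ratio, averaged over duplicates, at least 3 SD of the buffer-well ratio, meaning a nonspecific response in receptor-free cells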;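 note: untransfected parental HEK293 lacking MrgX1 used as counterscreen for MrgX1 allosteric activators; fluorescence change taken during the second addition on a kinetic imager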
HEK293 Ca cntr2: calcium response in parental HEK293 cells, primary screen, counter-screen for MrgX1 agonist project, cell-based, Fluo-4 calcium flux, duplicate, agonist mode. shares compounds with MrgX1 antagonist. Fluo-4 calcium fluorescence (FDSS); active compounds read high. fluorescence ratio F(max-min)/F0 at 10 µM. 8.7% of 4,000 active. AID 624115, 2012;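 active = calcium fluorescence ratio at least three times the spread of buffer wells, meaning a non-specific response in parental cells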
* hit, by the source's call; i = inactive; · = not tested or not shown; ! = not active in a repeat.

SMILES | MrgX1 antagonist | MrgX1 ag | KCC2 mod | RGS4 inh | RGS4 act | MrgX1 PAM | MrgX1 ag reconf | HEK293 Ca flux | HEK293 Ca counter | HEK293 Ca cntr2 | others
CCC(C)N1C(=O)NC(=O)C2(Cc3c(ccc4ccccc34)N(C)C2)C1=O (stereo unspecified) | i | 34* | -2.6 | i | i | i | i | i | i | i
Cc1ccc(S(=O)(=O)N[C@@H](CCCCN)C(=O)CCl)cc1 | i | i | · | i | i | i | · | · | · | ·
O=C(NC1CCCCC1)N1C[C@H]2C[C@@H](C1)c1cccc(=O)n1C2 | i | i | · | i | i | i | · | · | · | ·
O=C1NC(=O)N(Cc2ccccc2)C(=O)/C1=C/C=C/c1ccco1 | i | 31* | · | 7* | i | i | · | · | · | · | RGS4 block valid=11%*;RGS4 uninduced=i;M3R basal Ca ctr=22%*
O=C(O)C1C2CCC(O2)C1C(=O)Nc1cccc(Br)c1 (stereo unspecified) | i | i | · | i | i | i | · | · | · | ·
Cc1ccc2nc(N3CCC(C(=O)N4CCC5(CC4)OCCO5)CC3)sc2c1 | i | i | · | i | i | i | · | · | · | ·
C#CCOC(=O)C1=CCCN(C)C1 | i | 90* | · | · | · | i | 281%* | i | i | 54*
CC(=O)OCC[N+](C)(C)C | i | 134* | 0.46 | i | -7.5*! | i | 558%* | i | i | 108*
CC1CN2c3ccc([N+](=O)[O-])cc3CC3(C(=O)N(C)C(=O)N(C)C3=O)C2C(C)O1 (stereo unspecified) | i | i | 0.34 | i | i | i | · | · | · | ·
COC(=O)C1=CO[C@@H](C)[C@@H]2CN(CCc3c[nH]c4ccccc34)CC[C@H]12 | i | i | · | i | i | i | · | · | · | ·
N/C(=N\[N+](=O)[O-])N1CCN(C(=O)c2ccccn2)CC1 | i | i | · | i | i | i | · | · | · | ·
Cn1ncc(Cl)c1C(=O)N1CCC2(CC1)OCCO2 | i | i | · | i | i | i | · | · | · | ·
O=C(CCCN1CCC2(CC1)C(=O)NCN2c1ccccc1)c1ccc(F)cc1 | i | 76* | -0.0068 | i | i | i | 542%* | i | i | 99*
CN(C)C1(CNC(=O)Nc2ccc(Cl)c(Cl)c2)CCCCC1 | i | 30* | · | i | i | i | i | i | i | i
COc1cc(C(c2c(C)[nH]n(-c3ccccc3)c2=O)c2c(C)[nH]n(-c3ccccc3)c2=O)cc(OC)c1OC | i | i | 0.6 | 6* | i | i | · | · | · | · | RGS4 block valid=14%*;RGS4 uninduced=i;M3R basal Ca ctr=i
C[C@H]1OC[C@@H](C[N+](C)(C)C)O1 | i | 112* | 1.7 | i | i | i | 550%* | i | i | 107*
CCOP(=O)(OCC)/C(C#N)=C/c1ccoc1 | i | i | 0.069 | i | i | i | · | · | · | ·
CCOC(=O)CNC(=S)N1CC2C[C@@H](C1)Cn1c2cccc1=O | i | i | · | i | i | i | · | · | · | ·
CC1OC(C[N+](C)(C)C)CC1O (stereo unspecified) | i | 80* | · | · | · | i | 502%* | i | i | 104*
O=C1CC(c2cccnc2)=NN1c1ccc(Cl)cc1Cl | i | i | · | i | i | i | · | · | · | ·
O=C1NC(=O)C2(Cc3ccccc3N3CCCC32)C(=O)N1Cc1ccccc1 (stereo unspecified) | i | i | -0.78 | i | i | i | · | · | · | ·
Cc1cc(C)n(-c2ccc(NN=C(C#N)C#N)cc2)n1 | i | 88* | -2.7 | i | i | i | 215%* | i | i | 56*
COc1ccc(N2C(=O)NC(=O)/C(=C\c3cn(CC(=O)N4CCOCC4)c4ccccc34)C2=O)c(OC)c1 | i | i | · | 8.7* | i | i | · | · | · | · | RGS4 block valid=16%*;RGS4 uninduced=i;M3R basal Ca ctr=8.5%*
CCN(CC(=O)Nc1ccc(C#N)c(Cl)c1)CC(=O)NC(C)(C)C | i | i | -1.8 | i | i | i | · | · | · | ·
Oc1c(Br)cc(Br)cc1CN1CCN(Cc2ccccc2)CC1 | i | i | 0.43 | i | i | i | · | · | · | ·
CC1CCN(CC#CCOc2ccc(Cl)cc2)CC1 | i | i | · | i | i | i | · | · | · | ·
CNCCc1ccc(O)c(O)c1 | i | 43* | · | i | i | i | 116%* | i | i | i
